From PubChem
Most compounds without a hit are left out; they make up all but 2.3% or so of the library.
LMPTP inh: LMPTP (human) inhibition; recombinant LMPTP-A, OMFP fluorogenic substrate, fluorescence intensity; AID 651560; actives 0.22% (n = 360,000); inhibition, % at 20 µM; P24666;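 active = compounds that cut the enzyme signal by at least half of the control window in the single-dose screen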;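 note: plate controls were DMSO wells with enzyme plus substrate for no effect and substrate without enzyme for full effect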
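Assay system: LMPTP-A, protein tyrosine phosphatase of low molecular weight / Medium: pH 6.0 Bis-Tris buffer with DTT and Triton X-100 / Schedule: 50 min enzyme reaction at room temperature, protected from light / Measured by: endpoint fluorescence intensity from OMFP dephosphorylation / Read-out basis: % inhibition relative to no-enzyme and uninhibited control wells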
STEP block: STEP (human) phosphatase inhibition; recombinant STEP, OMFP fluorogenic substrate, fluorescence; inhibition, % at 20 µM; actives 0.25% (n = 360,000);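 active = inhibition at 20 µM, scaled per plate between control wells, above about 37%, limit read from the data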;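 note: 0% = DMSO with enzyme and substrate and 100% = substrate only without enzyme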
Target sequence (P54829 whole entry, looked up): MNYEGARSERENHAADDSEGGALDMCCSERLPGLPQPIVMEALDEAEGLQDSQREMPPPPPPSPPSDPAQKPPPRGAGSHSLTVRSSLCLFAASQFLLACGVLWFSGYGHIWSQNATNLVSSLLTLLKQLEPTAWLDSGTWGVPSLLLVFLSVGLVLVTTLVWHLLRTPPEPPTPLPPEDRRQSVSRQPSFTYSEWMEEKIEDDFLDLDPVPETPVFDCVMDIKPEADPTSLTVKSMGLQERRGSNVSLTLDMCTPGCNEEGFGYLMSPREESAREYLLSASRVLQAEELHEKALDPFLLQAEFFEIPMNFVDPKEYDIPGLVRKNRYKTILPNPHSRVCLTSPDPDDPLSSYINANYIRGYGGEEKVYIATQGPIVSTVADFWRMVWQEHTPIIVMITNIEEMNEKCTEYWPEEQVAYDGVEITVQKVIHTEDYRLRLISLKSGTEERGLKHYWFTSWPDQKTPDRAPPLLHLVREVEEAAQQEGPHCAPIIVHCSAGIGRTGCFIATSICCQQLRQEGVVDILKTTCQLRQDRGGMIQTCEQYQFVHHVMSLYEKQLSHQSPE
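Assay system: isolated STEP enzyme. Buffer or medium: pH 6.0 Bis-Tris with DTT and Tween 20. Also added: fluorogenic phosphatase substrate OMFP at 25 µM final. Dosing: 20 µM, 1% DMSO. Timing: 20 min reaction, room temperature, in the dark. Measured by: fluorescence intensity, excitation 480 nm, emission 540 nm. Evaluation: normalized % inhibition.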
SUMO1-SIM PPI: modulators of human SUMO1-mediated protein-protein interactions; SUMO1 binding to a labelled peptide, TR-FRET, 1 h; inhibition, % at 20 µM; actives 0.33% (n = 360,000); AID 602429; in the data active = inhibition above about 37%
Target sequence (P63165 whole entry, looked up): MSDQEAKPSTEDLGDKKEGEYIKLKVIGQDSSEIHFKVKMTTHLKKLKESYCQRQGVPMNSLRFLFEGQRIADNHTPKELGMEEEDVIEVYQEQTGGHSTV
DNMT1 inh: inhibitors of human DNMT1 | inhibition (reported as % activation of signal), % at 10 µM | AID 588458 | actives 0.83% (n = 360,000) | DNMT1 molecular beacon, Hinp1I cleavage, fluorescence | P26358; in the data active = inhibition above about 50%
Rpn11 block: inhibitors of human proteasome Rpn11 | O00487 | human 26S proteasome, Ub4-pepOG fluorescence polarization; 20S core pre-blocked with epoxomicin | inhibition, % at 20 µM | actives 0.59% (n = 360,000);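 active = inhibition at 20 µM, scaled to each plate's controls, above about 33%, limit read from the data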
Scp1 inh: inhibitors of human Scp-1 phosphatase; inhibition, % at 20 µM; actives 0.88% (n = 340,000); Recombinant Scp1, phosphopeptide, malachite green phosphate absorbance; Q9GZU7;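 active = inhibition above about 50% at 20 µM, limit read from the data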;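 note: plate controls were DMSO wells with enzyme for no effect and wells lacking enzyme for full effect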
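System: SCP-1 catalytic domain; Reagent: Phospho 17-mer peptide substrate; Doses: one concentration, 20 µM, with 1.0% DMSO; Incubation: 45 min room-temperature reaction, 5 min colour, 30 min stabiliser; Signal: Phosphate-binding colour reagent, absorbance read at 630 nm.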
Numbers without * were called inactive; x = not tested or not shown.

SMILES | LMPTP inh | STEP block | SUMO1-SIM PPI | DNMT1 inh | Rpn11 block | Scp1 inh
CCc1ccc(/C(C)=N/NC(=O)CNC(=O)/C=C/c2ccccc2OC)cc1 | 2.0 | -0.5 | -0.8 | -1.4 | 2.2 | -3.6
O=C(N/N=C/c1ccc(F)cc1)c1ccccc1 | 1.1 | 1.7 | 0.4 | 0.5 | -2.1 | -5.5
O=C(CSCc1nc2c(nnn2Cc2ccc(F)cc2)c(=O)[nH]1)Nc1cccc(C(F)(F)F)c1 | -0.6 | -2.1 | 0.8 | -3.5 | 6.7 | -3.0
O=C(CSc1nnc(-c2ccco2)c(-c2ccco2)n1)c1ccccc1 | 8.0 | 5.4 | 29.9 | 84.7* | -0.5 | 45.0
CCN(CC)CCOC(=O)c1ccc(NC(=O)CCCN2C(=O)S/C(=C/c3ccc(OC)cc3)C2=S)cc1 | 2.3 | 4.4 | -79.0 | 10.5 | 68.1* | 1.4
CCCCn1c(N)c(N(CC(C)C)C(=O)c2ccc(-c3ccc([N+](=O)[O-])cc3)o2)c(=O)[nH]c1=O | -2.5 | -4.0 | -19.7 | 0.6 | 12.4 | -1.1
CC1CCc2sc(C(=O)N3CCN(c4ncccn4)CC3)cc2C1 (configuration not stated) | 0.4 | 1.1 | -3.5 | 0.3 | -0.3 | -4.8
COc1cc2cc(CCCOC(=O)c3ccc(C#N)cc3)oc(=O)c2cc1OC | -1.6 | -0.3 | 5.7 | -1.1 | -0.4 | -8.6
COc1ccccc1C(=O)NCC(=O)OCC(=O)Nc1ccc2[nH]c(=O)[nH]c2c1 | -0.5 | -2.9 | 46.8* | 1.6 | 3.0 | -6.6
Cc1ccc2oc(=O)c3cc(C(=O)NCCN4CCN(C)CC4)sc3c2c1 | -4.3 | 1.0 | -17.9 | 6.2 | 8.3 | -4.2
Cc1ccc(C)n1-c1sccc1C(=O)O | 40.3 | 75.0* | 66.3* | 106.8* | -44.9 | 79.9*
NC(=S)N=Nc1c(O)cc(O)c2[nH]c(=O)ccc12 | 14.4 | 39.0 | 69.4* | 66.0* | -13.1 | 84.7*
CCC(COC)NCc1cn(-c2ccc(OC)cc2)nc1-c1cccc(F)c1 (configuration not stated) | -0.6 | 6.9 | 0.6 | 2.6 | 7.3 | -7.1
CCCCc1ccc(N2C(=NC(=O)C3CCCO3)SC3CS(=O)(=O)CC32)cc1 (configuration not stated) | 0.2 | 0.8 | -2.6 | 3.1 | 1.8 | -6.2
NC(=O)CC(NC(=O)Cc1cccc2ccccc12)c1ccc(N2CCN(c3ccc(F)cc3)CC2)c([N+](=O)[O-])c1 (configuration not stated) | 0.2 | 3.9 | -2.9 | 22.6 | -3.0 | -2.3
O=C1c2oc3ccccc3c(=O)c2C(c2ccc(O)cc2)N1c1nccs1 (configuration not stated) | 1.8 | 0.9 | -6.1 | -18.9 | 2.6 | -3.6
O=C1C2C(C(=O)N1CCN1CCN(Cc3ccc([N+](=O)[O-])cc3)CC1)[C@H]1C=C[C@@H]2C1 (some centres not stated) | -1.6 | -0.8 | -23.6 | -0.1 | -0.5 | 4.0
CCc1nc2c(OCc3ccc(Cl)cc3Cl)cccn2c1N(C)C(=O)CC(C)C | 6.5 | 4.4 | -3.8 | 0.3 | 10.9 | x
Cc1ccc([N+](=O)[O-])cc1N=Nc1c(-c2ccc([N+](=O)[O-])cc2)[nH]n(C(N)=S)c1=O | 27.3 | 9.4 | 18.1 | 20.7 | -1.7 | 63.0*
COc1ccc(OCC(=O)Nc2ccc(N3CCCCC3)cc2)cc1 | 1.2 | -2.2 | 2.4 | -7.2 | 2.6 | -6.6
CC1=NN(c2ccc(C(=O)O)cc2)C(=O)/C1=C\c1ccc(OC(=O)c2cccs2)cc1 | 14.2 | 4.5 | 28.9 | 4.7 | 6.0 | 51.8*
S=c1[nH]nc2ccc3ccccc3n12 | 71.5* | 0.0 | -3.3 | -1.2 | 10.1 | x
CCOc1ccccc1N(CC(=O)NCCc1ccccc1)C(=O)CCC(=O)Nc1ccccn1 | -1.0 | 2.6 | 3.3 | -1.9 | -1.6 | -7.4
Oc1ccccc1/C=N/Nc1cc(N2CCCC2)nc(N2CCCC2)n1 | 8.3 | 8.2 | 33.5 | 57.8* | 0.8 | -30.4
COc1ccc(-c2nnc(SCC(=O)N(C)C3CCS(=O)(=O)C3)n2CC(C)C)cc1 (configuration not stated) | -0.4 | -1.5 | 9.2 | 0.3 | 5.3 | x
SMILES | LMPTP inh | STEP block | SUMO1-SIM PPI | DNMT1 inh | Rpn11 block | Scp1 inh
NC(=S)N/N=C/c1coc2cc(Br)ccc2c1=O | -0.1 | 1.2 | -1.2 | 0.4 | 41.5* | -14.4
CCN(CC(=O)Nc1ccccc1OC)C(=O)CCc1ccccc1 | -0.1 | 0.8 | 40.5* | 1.2 | 2.9 | -5.8
N#C/C(=C\c1ccc(O)c(O)c1)C(=O)Nc1cccc2ncccc12 | 65.8* | 0.4 | 6.9 | 15.9 | 14.2 | 27.6
CS(=O)(=O)c1ccc(S(=O)(=O)N2CCN(C(=O)C(O)c3ccccc3)CC2)cc1 (configuration not stated) | -1.7 | x | 3.0 | x | x | x
CC1=NN(c2ccc(C)cc2)C(=O)/C1=C/c1ccc(-c2cc([N+](=O)[O-])ccc2O)o1 | 24.7 | 7.1 | 79.6* | 41.0 | -18.1 | 20.5
O=c1[nH]c(Cc2ccccc2)nc2scc(-c3ccccc3)c12 | -2.7 | -3.9 | 0.0 | 4.4 | 1.0 | -1.8
OC1(c2ccccc2Cl)NN=C2CCCCCN21 (configuration not stated) | -0.8 | -2.4 | 1.6 | 1.6 | 0.4 | -3.2
CN(C)c1ccc(/C=N/N=C2/NC(=O)/C(=C/c3ccc([N+](=O)[O-])cc3)S2)cc1 | 4.1 | 7.3 | -30.2 | 66.1* | 11.7 | -1.9
Cc1ccc2nc(-c3cc(-c4ccccc4)no3)cn2c1 | 6.2 | 2.1 | 62.1* | 27.5 | 2.4 | 0.1
Cc1[nH]n(-c2ccccc2)c(=S)c1C=Nc1cccc([N+](=O)[O-])c1 | -0.8 | 1.0 | -8.7 | -3.3 | 3.4 | 87.0*
CC(CNC(=O)c1cccs1)c1ccc([N+](=O)[O-])cc1 (configuration not stated) | -1.4 | -2.6 | 55.5* | -2.9 | 7.1 | 4.7
O=S(=O)(Nc1cc(Sc2ncn[nH]2)c(O)c2ccccc12)c1ccccc1 | 9.1 | 2.9 | 84.7* | 24.2 | 6.2 | 17.0
O=C(Nc1ccc(S(=O)(=O)NC2=NCCCCC2)cc1)c1cc(S(=O)(=O)N2CCOCC2)ccc1F | -1.9 | 1.2 | 0.1 | -2.3 | -3.7 | -4.5
CCCCn1c(N)c(N(CCC(C)C)C(=O)c2cc(-c3ccco3)nc3ccccc23)c(=O)[nH]c1=O | 9.2 | 11.5 | 0.9 | 37.2 | 14.5 | 61.4*
CCN(CC)S(=O)(=O)c1ccc(N2CCOCC2)c(NC(=O)C23CC4CC(CC(Cl)(C4)C2)C3)c1 | 1.7 | 2.4 | -5.5 | 1.0 | 0.9 | -8.2
COc1ccc(C(=O)N/N=C/c2sc3ccccc3c2O)cc1 | 1.1 | -5.5 | -13.4 | -10.0 | x | -13.0
CSc1nc(N(CCO)CCO)c2sc3nc(-c4ccco4)c4c(c3c2n1)CCC4 | 68.4* | 55.8* | 73.9* | 96.1* | x | 81.5*
Cc1ccc(-c2nc3ncccc3o2)cc1NC(=O)c1ccc2c(c1)OCO2 | -0.8 | -3.0 | 2.6 | -2.9 | 9.4 | -12.7
O=C(OCC(=O)N1CCN(C(=O)c2ccco2)CC1)c1cc(-c2ccco2)nc2ccccc12 | 59.8* | 79.1* | 26.1 | 97.0* | 6.8 | 87.0*
COc1cc(OC)cc(C(=O)NC2CC(C)(C)NC(C)(C)C2)c1 | -2.9 | -0.7 | 2.9 | -0.7 | -4.6 | -5.2
O=c1nc2c(-c3cccc(Br)c3)n[nH]n2c2ccccc12 | 6.3 | -1.7 | 45.0* | 1.0 | -4.1 | 6.3
Cc1ccc(N2NC(=O)/C(=C/c3ccc(-c4ccc(Cl)c(C(=O)O)c4)o3)C2=O)cc1C | 1.5 | 7.5 | -2.9 | 13.0 | 4.1 | 21.9
